Test results from article PMC10013843 (Molecular psychiatry, 2022).

Legend:
mice [1] = conditions: cited from earlier work
[^14C]- = assay type: in vivo, rat; conditions: for % of the total radioactivity exposure through 72 hours: plasma; for plasma exposure AUC 0–72h: [^14C]-(2R,6R)-HNK 10 mg/kg i.v.
How it was run: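 Male and female rats received a single bolus IV dose of 14C-labelled test compound (10 mg/kg). Blood and plasma radioactivity was followed from 15 min to 120 h in males and to 72 h in females. […] Whole-body autoradiograms were taken at 30 min and 4 h.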

HCN1 channel = target: T1, HCN1 channel (Homo sapiens, UniProt O60741); assay: HCN1 channel functional interaction; assay type: biochemical
T1 sequence (O60741 1-890): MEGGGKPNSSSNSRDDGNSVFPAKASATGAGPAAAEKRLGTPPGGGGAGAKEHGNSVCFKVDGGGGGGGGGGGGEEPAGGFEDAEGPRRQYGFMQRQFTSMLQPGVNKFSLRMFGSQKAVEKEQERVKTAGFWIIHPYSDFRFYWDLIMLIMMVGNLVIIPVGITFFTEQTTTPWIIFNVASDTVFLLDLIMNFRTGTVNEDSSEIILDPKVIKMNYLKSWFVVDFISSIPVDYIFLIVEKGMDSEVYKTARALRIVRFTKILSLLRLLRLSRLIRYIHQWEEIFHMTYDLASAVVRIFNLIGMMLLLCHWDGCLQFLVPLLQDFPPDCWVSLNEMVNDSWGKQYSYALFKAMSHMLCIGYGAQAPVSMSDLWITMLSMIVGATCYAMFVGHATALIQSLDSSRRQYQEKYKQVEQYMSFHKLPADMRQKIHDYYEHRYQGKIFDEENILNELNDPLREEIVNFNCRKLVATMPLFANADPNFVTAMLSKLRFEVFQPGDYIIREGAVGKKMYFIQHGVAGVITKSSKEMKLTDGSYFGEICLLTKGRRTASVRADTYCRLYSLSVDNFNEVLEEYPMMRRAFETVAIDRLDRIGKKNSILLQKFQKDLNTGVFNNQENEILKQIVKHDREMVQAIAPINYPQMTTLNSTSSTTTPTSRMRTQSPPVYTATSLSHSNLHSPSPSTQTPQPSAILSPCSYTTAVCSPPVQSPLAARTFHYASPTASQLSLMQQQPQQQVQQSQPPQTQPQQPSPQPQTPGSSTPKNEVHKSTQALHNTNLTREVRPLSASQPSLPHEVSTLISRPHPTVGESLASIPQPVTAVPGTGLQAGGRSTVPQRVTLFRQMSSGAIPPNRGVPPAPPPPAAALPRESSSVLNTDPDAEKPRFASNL

mice [2] = assay: Conditioned place preference; assay type: in vivo, mouse; conditions: male mice
How it was run: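 Male C57BL/6J mice (20–25 g, n = 8/group) received saline or test compound (10, 30 or 65 mg/kg IP) before 15-min confinement to one side of a two-sided chamber (clear/white vs checkered/black). Vehicle was given before the opposite side on alternate days, counterbalanced across 6 conditioning days. A 20-min free-exploration pre-test came first, within 8 daily sessions. Infrared beams tracked time per side and distance travelled.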

[3] = target: kappa-opioid receptors, KOR (Rattus norvegicus, UniProt P34975); assay: [^3H]U69,593 competition binding, rat brain membranes
KOR (OPRK1) = KOR (OPRK1) (Homo sapiens, UniProt P41145); assay: cAMP BRET; assay type: cell-based; conditions: HEK-293 cells, up to a concentration of 1 mM
How it was run: (§1)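 HEK-293 cells (DMEM, 10% FBS, 37°C/5% CO2) were PEI-transfected with 5 μg untagged MOR, KOR or DOR plus 5 μg CAMYEL cAMP biosensor and used 48 h later. Cells were suspended in DPBS with 100 μM metabisulfite and 5.5 mM glucose and kept 45 min in the dark. Forskolin (10 μM) was added for 5 min, then coelenterazine H (5 μM) for 5 min, then compound. BRET (535/475 nm) was read 5 min later, forskolin-only background subtracted, and expressed as % of each receptor's maximum. Triplicates; 3–6 experiments for EC50/Emax.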

rats = assay: Intravenous self-administration; assay type: in vivo, rat
How it was run: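 Male rats had jugular catheters placed under isoflurane and recovered 6–8 days. They were food-restricted (18–20 g/day) on a reverse 12-h cycle. For training (n = 14), rats self-administered test compound at 0.5 mg/kg/infusion IV, FR1 with 20-s timeout, for 16 days. For dose-response (n = 8/condition), unit doses of 0.125, 0.25, 0.5 or 1.0 mg/kg/infusion were given in randomized sequence, 1 h/day for 8 days. Read-out was infusions earned.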

NK1R = NK1R (Rattus norvegicus, UniProt P14600); assay: [^3H]-Substance P binding, rat whole brain membrane homogenates
NMDAR = conditions: cited from earlier work
mGluR4 = mGluR4 (Homo sapiens, UniProt Q14833); assay: mGluR functional assay; assay type: biochemical
>30,000 proteins = assay: Collective screening and target deconvolution; assay type: binding
mice [4] = assay: Forced swimming test; assay type: in vivo, mouse; conditions: 24 hours after
How it was run: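 Male CD-1 mice (35–40 g, n = 8/condition) received a single IP dose of test compound (1, 3 or 10 mg/kg) or saline 24 h before a 6-min swim under 800 lux. Cylinders were 30 cm high × 20 cm diameter, holding 15 cm of water at 23 ± 1°C. A blinded observer scored immobility from video over the last 4 min.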

opioid receptors = conditions: cited from earlier work
mGluR5 = mGluR5 (Homo sapiens, UniProt P41594); assay: mGluR functional assay; assay type: biochemical
mGluR3 = mGluR3 (Homo sapiens, UniProt Q14832); assay: [^3H]LY341495 competition binding, recombinant receptor membranes; conditions: membranes expressing human recombinant mGluR3
[5] = target: delta-opioid receptor (DOR; OPRD1) (Homo sapiens, UniProt P41143); assay: cAMP BRET; assay type: cell-based; conditions: HEK-293 cells, up to a concentration of 1 mM
How it was run: as §1

[6] = target: estrogen receptor alpha (ERα) (Homo sapiens, UniProt P03372); assay: Screening and target deconvolution experiments; assay type: binding

N[C@@]1(c2ccccc2Cl)CCC[C@@H](O)C1=O [(2R,6R)-HNK, (2R,6R)-hydroxynorketamine]
pain reduction after naloxone pretreatment (mice [1]): not blocked by naloxone pretreatment | % of the total radioactivity exposure through 72 hours ([^14C]-; female rats): 26.7% | plasma exposure AUC 0–72h ([^14C]-; female rats): 7090 ng eq·h/g | % of the total radioactivity exposure through 72 hours ([^14C]-; male rats): 21.6% | plasma exposure AUC 0–72h ([^14C]-; male rats): 5330 ng eq·h/g | interaction with the HCN1 channel (HCN1 channel): neither (2R,6R)-HNK nor ketamine interacted | locomotor activity, repeated administration (mice [2]; 10, 30, 65 mg/kg IP, CPP conditioning sessions): did not produce any changes in locomotor activity | conditioned place preference (mice [2]; repeated 10, 30, 65 mg/kg IP): did not induce CPP | locomotor sensitization (mice [2]; repeated administration): did not induce sensitization | binding to opioid receptors (KOR) ([3]; concentrations up to 100 μM): does not bind | KOR binding, displacement of [^3H]U69,593 ([3]; rat brain membranes): failed to displace | cAMP response (inhibition of cAMP accumulation) (KOR (OPRK1)): did not induce any cAMP response | self-administration training (rats; male rats, 0.5 mg/kg/inf IV, FR1, 20-s timeout, 16 days): not a reliable reinforcer | self-administration dose-response (rats; rats, unit doses 0.125, 0.25, or 1 mg/kg/inf): did not respond | [^3H]-Substance P binding (NK1R): did not alter | effect on NMDAR function (NMDAR; 10 μM, cultured hippocampal neurons): no effect | reduction in synaptic NMDAR currents (NMDAR; 50 μM): ~ 40% | effect in functional assay at mGluR4 (mGluR4): no effects | direct protein interactions, all screens together (>30,000 proteins): failed to identify any (2R,6R)-HNK-protein interactions | immobility time in forced swimming test, difference from vehicle (mice [4]; 1 mg/kg IP): but not 1 mg/kg | immobility time in forced swimming test (mice [4]; 3 or 10 mg/kg IP, single administration): reduced immobility time | functional properties at opioid receptors (opioid receptors): inverse agonist properties | effect in functional assay at mGluR5 (mGluR5): no effects | displacement of [^3H]LY341475 (mGluR3): failed to displace | cAMP response (inhibition of cAMP accumulation) [5]: did not induce any cAMP response | interaction with ERα [6]: failed to interact
